Calls of active or inactive are those of the source. The rule behind the calls is not given here.
Legend:
[1] = biological target: T1, Protein deacetylase HDAC6 (Homo sapiens, UniProt Q9UBN7); test: Inhibition of recombinant human HDAC6 using fluorogenic HDAC substrate preincubated for 15 mins followed by substrate addition and measured after 30 mins by fluorescence analysis
T1 sequence (Q9UBN7 whole entry): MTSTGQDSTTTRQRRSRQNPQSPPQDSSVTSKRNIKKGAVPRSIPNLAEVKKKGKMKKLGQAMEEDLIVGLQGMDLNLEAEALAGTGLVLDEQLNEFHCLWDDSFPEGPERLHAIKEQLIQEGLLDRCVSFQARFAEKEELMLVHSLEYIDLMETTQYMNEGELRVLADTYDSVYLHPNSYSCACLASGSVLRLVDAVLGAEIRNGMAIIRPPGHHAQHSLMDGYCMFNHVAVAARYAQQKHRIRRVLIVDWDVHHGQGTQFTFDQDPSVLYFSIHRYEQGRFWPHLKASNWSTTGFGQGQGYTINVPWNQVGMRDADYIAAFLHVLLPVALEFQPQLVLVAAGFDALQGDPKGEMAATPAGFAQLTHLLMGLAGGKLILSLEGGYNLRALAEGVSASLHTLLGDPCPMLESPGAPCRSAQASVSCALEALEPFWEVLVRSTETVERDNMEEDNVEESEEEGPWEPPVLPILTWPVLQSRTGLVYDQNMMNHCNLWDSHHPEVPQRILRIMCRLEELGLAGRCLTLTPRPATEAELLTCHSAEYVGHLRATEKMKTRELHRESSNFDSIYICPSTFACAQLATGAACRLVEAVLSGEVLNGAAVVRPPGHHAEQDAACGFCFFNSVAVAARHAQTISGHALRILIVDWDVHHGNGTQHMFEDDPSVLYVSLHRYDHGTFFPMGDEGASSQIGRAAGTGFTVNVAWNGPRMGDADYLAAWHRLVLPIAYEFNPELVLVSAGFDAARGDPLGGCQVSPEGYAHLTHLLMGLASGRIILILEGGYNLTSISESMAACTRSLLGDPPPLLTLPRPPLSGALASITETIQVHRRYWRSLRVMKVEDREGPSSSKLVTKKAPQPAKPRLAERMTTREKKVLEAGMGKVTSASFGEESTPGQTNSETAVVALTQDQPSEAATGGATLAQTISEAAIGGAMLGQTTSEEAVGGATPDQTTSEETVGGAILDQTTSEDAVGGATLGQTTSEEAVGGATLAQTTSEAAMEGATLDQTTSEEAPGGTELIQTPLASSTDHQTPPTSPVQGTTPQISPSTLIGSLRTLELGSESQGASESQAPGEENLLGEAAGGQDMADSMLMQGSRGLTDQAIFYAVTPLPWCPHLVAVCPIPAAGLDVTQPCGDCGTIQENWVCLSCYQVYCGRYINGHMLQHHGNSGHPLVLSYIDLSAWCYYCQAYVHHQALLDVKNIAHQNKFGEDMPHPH

[2] = Antioxidant activity assessed as tert-butyl hydroperoxide radical scavenging at 10 uM up to 200 mins; type: functional
Method in brief: (§1)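 Kinetic peroxide scavenging by GSH at 25 °C in 100 mM phosphate buffer, pH 7.5. Final conditions: EDTA 1 mM, GSH 0.25 mM, NADPH 0.50 mM, glutathione reductase 1.3 unit·mL-1, peroxide 0.20 mM (H2O2, t-BuOOH or Cum-OOH), catalyst 10 μM. Scavenging was followed over time, and maximal scavenging was derived. Mean ± SE, three independent experiments.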

[3] = Antioxidant activity assessed as H2O2 radical scavenging at 10 uM up to 200 mins; type: functional; method in brief: as §1
[4] = Antioxidant activity assessed as cumene hydroperoxide radical scavenging at 10 uM up to 200 mins; type: functional; method in brief: as §1
Histone deacetylase 3 = Histone deacetylase 3 (Homo sapiens, UniProt O15379); test: Inhibition of recombinant human HDAC3 using fluorogenic HDAC substrate after 30 mins by fluorescence analysis
PC-12 [5] = test: Cytoprotective activity against H2O2-induced damage in rat PC12 cells assessed as decrease in ROS accumulation preincubated for 24 hrs followed by H2O2 challenge measured after 12 hrs by DCFH-DA dye-based inverted fluorescence microscopic analysis; type: functional, cell-based
Method in brief: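 PC12 cells were pretreated with compound (5 or 10 µM), then challenged with H2O2 and stained with DCFH-DA to show ROS. Fluorescence images were taken by inverted fluorescence microscopy.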

PC-12 [6] = test: Cytotoxicity against rat PC12 cells at 20 uM in presence of tubastantin A after 24 hrs by MTT assay; type: cell-based; details: pc-12, 24 h
PC-12 [7] = test: Cytotoxicity against rat PC12 cells at 20 uM after 24 hrs by MTT assay; type: cell-based; details: pc-12, 24 h
PC-12 [8] = test: Antioxidant activity against H2O2-induced oxidative stress in rat PC12 cells assessed as decrease in ROS accumulation preincubated for 24 hrs followed by H2O2 challenge and measured after 12 hrs coincubated with tubastatin A by DCFH-DA dye-based fluorescence analysis; type: functional, cell-based
Method in brief: (§2)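 Intracellular ROS was detected by DCFH-DA staining, which esterases deacetylate and ROS oxidise to fluorescent dichlorofluorescein. Fluorescence was quantified on a microplate reader.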

PC-12 [9] = test: Antioxidant activity against H2O2-induced oxidative stress in rat PC12 cells assessed as decrease in ROS accumulation at 5 uM preincubated for 24 hrs followed by H2O2 challenge and measured after 12 hrs by DCFH-DA dye-based fluorescence analysis; type: functional, cell-based; method in brief: as §2
PC-12 [10] = test: Neuroprotective activity against 6-OHDA-induced toxicity in rat PC12 cells assessed as increase in cell viability at 5 uM pretreated for 24 hrs followed by 6-OHDA challenge and measured after 12 hrs by MTT assay; type: functional, cell-based
Method in brief: (§3)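 Medium was replaced with fresh medium containing H2O2 (400 μM) or 6-OHDA (200 μM), and incubation continued 12 h. Viability was read by MTT assay. Mean ± SD, three independent experiments.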

PC-12 [11] = test: Neuroprotective activity against H2O2-induced toxicity in rat PC12 cells assessed as cell viability at 10 uM pretreated for 24 hrs followed by H2O2 challenge and measured after 12 hrs by MTT assay relative to control; type: functional, cell-based; method in brief: as §3
PC-12 [12] = test: Antioxidant activity against H2O2-induced oxidative stress in rat PC12 cells assessed as decrease in ROS accumulation at 5 uM preincubated for 24 hrs followed by H2O2 challenge and measured after 12 hrs coincubated with tubastatin A by DCFH-DA dye-based fluorescence analysis; type: functional, cell-based; method in brief: as §2
PC-12 [13] = test: Cytoprotective activity against H2O2-induced damage in rat PC12 cells assessed as decrease in ROS accumulation preincubated for 24 hrs followed by H2O2 challenge measured after 12 hrs by DCFH-DA dye-based fluorescence analysis; type: functional, cell-based; method in brief: as §2
PC-12 [14] = test: Neuroprotective activity against 6-OHDA-induced toxicity in rat PC12 cells assessed as increase in cell viability at 5 to 10 uM pretreated for 24 hrs followed by 6-OHDA challenge and measured after 12 hrs coincubated with tubastatin A by MTT assay; type: functional, cell-based; method in brief: as §3
PC-12 [15] = test: Neuroprotective activity against 6-OHDA-induced toxicity in rat PC12 cells assessed as increase in cell viability at 10 uM pretreated for 24 hrs followed by 6-OHDA challenge and measured after 12 hrs by MTT assay; type: functional, cell-based; method in brief: as §3
PC-12 [16] = test: Neuroprotective activity against H2O2-induced toxicity in rat PC12 cells assessed as cell viability at 5 to 10 uM pretreated for 24 hrs followed by H2O2 challenge and measured after 12 hrs coincubated with tubastatin A by MTT assay relative to control; type: functional; method in brief: as §3
PC-12 [17] = test: Cytotoxicity against rat PC12 cells at 20 uM in presence of ebselen after 24 hrs by MTT assay; type: cell-based; details: pc-12, 24 h
Method in brief: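 PC12 cells exposed for 24 h to compound at 10 or 20 µM, alone or combined with ebselen. Viability by MTT assay. Mean ± SD of three independent experiments.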

PC-12 [18] = test: Neuroprotective activity against H2O2-induced toxicity in rat PC12 cells assessed as cell viability at 5 to 10 uM pretreated for 24 hrs followed by H2O2 challenge and measured after 12 hrs coincubated with ebselen by MTT assay relative to control; type: functional
Method in brief: (§4)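 PC12 cells seeded at 1 × 10⁴ cells/well and grown 1 d, then pretreated 24 h with compound, alone or with ebselen. Medium replaced with fresh medium containing the insult (H2O2 400 µM or 6-OHDA 200 µM), incubated 12 h. Viability by MTT assay, relative to control. Mean ± SD of three independent experiments.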

PC-12 [19] = test: Antioxidant activity against H2O2-induced oxidative stress in rat PC12 cells assessed as decrease in ROS accumulation at 5 uM preincubated for 24 hrs followed by H2O2 challenge and measured after 12 hrs coincubated with ebselen by DCFH-DA dye-based fluorescence analysis; type: functional, cell-based
Method in brief: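 PC12 cells pretreated with compound (5 or 10 µM) alone or together with ebselen, then challenged with H2O2. Intracellular ROS detected by DCFH-DA staining, which is deacetylated in cells and oxidised by ROS to fluorescent dichlorofluorescein. Imaged by inverted fluorescence microscopy and quantified on a fluorescence microplate reader.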

PC-12 [20] = test: Neuroprotective activity against 6-OHDA-induced toxicity in rat PC12 cells assessed as increase in cell viability at 5 to 10 uM pretreated for 24 hrs followed by 6-OHDA challenge and measured after 12 hrs coincubated with ebselen by MTT assay; type: functional, cell-based; method in brief: as §4

Chain of Histone deacetylase 3 (O15379 whole entry): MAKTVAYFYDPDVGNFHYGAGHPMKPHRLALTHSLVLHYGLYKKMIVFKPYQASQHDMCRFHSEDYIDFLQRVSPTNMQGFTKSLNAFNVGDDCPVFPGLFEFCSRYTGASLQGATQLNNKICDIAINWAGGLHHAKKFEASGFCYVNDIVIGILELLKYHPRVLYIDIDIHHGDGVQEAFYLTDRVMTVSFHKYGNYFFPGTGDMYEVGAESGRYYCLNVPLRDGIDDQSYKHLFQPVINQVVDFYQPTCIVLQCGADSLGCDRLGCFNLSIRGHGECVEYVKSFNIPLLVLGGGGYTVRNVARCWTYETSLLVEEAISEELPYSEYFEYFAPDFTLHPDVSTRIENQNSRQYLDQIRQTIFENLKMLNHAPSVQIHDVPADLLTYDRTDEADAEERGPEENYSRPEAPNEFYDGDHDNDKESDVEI

Structure (SMILES): CC(c1ccc(C(=O)NO)cc1)n1[se]c2ccccc2c1=O (racemic)
- IC50 [1]: 863 nM

Structure (SMILES): O=C(CCCOc1ccc(-n2[se]c3ccccc3c2=O)cc1)NO
- IC50 [1]: 903 nM

Structure (SMILES): O=C(NO)c1ccc(Cn2[se]c3ccc(C(F)(F)F)cc3c2=O)cc1
- IC50 [1]: 584 nM

Structure (SMILES): O=C(CCc1ccc(-n2[se]c3ccccc3c2=O)cc1)NO
- IC50 [1]: 1140 nM

Structure (SMILES): O=C(CCCCCCn1[se]c2ccccc2c1=O)NO
- Activity [2]: 41%
- Activity [3]: 41%
- Activity [4]: 25%
- IC50 (Histone deacetylase 3): 164 nM
- IC50 [1]: 19 nM

Structure (SMILES): O=C(NO)c1cnc(N2CCC(n3[se]c4ccccc4c3=O)CC2)nc1
- IC50 [1]: 968 nM

Structure (SMILES): O=c1c2ccccc2[se]n1-c1ccccc1 [EBSELEN]
- Activity (PC-12 [5]): Active
- Activity [2]: 71%
- Activity [3]: 51%
- Activity [4]: 29%
- Activity (PC-12 [6]): Non-Toxic
- Activity (PC-12 [7]): Non-Toxic
- Activity (PC-12 [8]): Active
- Activity (PC-12 [9]): Active
- Activity (PC-12 [10]): Active
- Activity (PC-12 [11]): Active
- Activity (PC-12 [12]): Active
- Activity (PC-12 [13]): Active
- Activity (PC-12 [14]): Active
- Activity (PC-12 [15]): Active
- Activity (PC-12 [16]): 90%
- IC50 [1]: 11500 nM

Structure (SMILES): O=C(NO)c1ccc(Cn2[se]c3ccc(F)cc3c2=O)cc1
- IC50 [1]: 178 nM

Structure (SMILES): CN1CCc2c(c3ccccc3n2Cc2ccc(C(=O)NO)cc2)C1 [TUBASTATIN A]
- Activity (PC-12 [17]): Non-Toxic
- Activity (PC-12 [18]): 90%
- Activity (PC-12 [19]): Active
- Activity (PC-12 [5]): Active
- Activity (PC-12 [7]): Non-Toxic
- Activity (PC-12 [8]): Dose-dependent effect
- Activity (PC-12 [9]): Active
- Activity (PC-12 [10]): Active
- Activity (PC-12 [11]): Active
- Activity (PC-12 [20]): Active
- Activity (PC-12 [13]): Active
- Activity (PC-12 [15]): Active

Source: ChEMBL document CHEMBL4261629 (Bioorg Med Chem, 2018)
